Screens as filed in PubChem.
Tn7 DDE FP: disrupts Tn7 cyclic peptide binding to fibrin D-Dimer-E complex; P02675; FP displacement of FITC-Tn7 peptide from fibrin DD(E); 0% = median of compound wells per plate; inhibition, % at 8.3 µM; 370,000 compounds, 0.13% hits; AID 720508;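 active = inhibition above the mean of compounds falling within the control limits plus 3 SD of them, cut at about 14% in these data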;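 note: 0% = plate median of compound wells and 100% = 10 µM Aha-Tn7 peptide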
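Test system: human clot-derived fibrin DD(E) complex / Quantity: 2 µM final DD(E) protein / Incubation: 10 min plus 3 h, room temperature / Measured by: fluorescence polarization / Benchmarks: high control of 10 µM Aha-Tn7 peptide / Replicates: singlicate testing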
CRFBP-R2 block: CRF-BP/CRF-R2 complex antagonism. HEK293 CRF-R2/CRF-BP, CRF-induced calcium fluorescence. inhibition, % at 11.8 µM. 350,000 compounds, 0.59% hits;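 active = inhibition of the ligand-induced calcium signal above about 50% at the single tested concentration, limit read from the data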
NRP1-CendR mod: NRP-1/CendR interaction modulation | O14786 | FAM-RPARPAR peptide binding to NRP-1, fluorescence polarization | inhibition, % at 25 µM | 360,000 compounds, 0.85% hits;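 active = inhibition or corrected inhibition above about 18%, plus a signal ratio from 0.5 to 1.5, limit read from the data, passing the limit was not always enough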
Target sequence (O14786 whole entry, looked up): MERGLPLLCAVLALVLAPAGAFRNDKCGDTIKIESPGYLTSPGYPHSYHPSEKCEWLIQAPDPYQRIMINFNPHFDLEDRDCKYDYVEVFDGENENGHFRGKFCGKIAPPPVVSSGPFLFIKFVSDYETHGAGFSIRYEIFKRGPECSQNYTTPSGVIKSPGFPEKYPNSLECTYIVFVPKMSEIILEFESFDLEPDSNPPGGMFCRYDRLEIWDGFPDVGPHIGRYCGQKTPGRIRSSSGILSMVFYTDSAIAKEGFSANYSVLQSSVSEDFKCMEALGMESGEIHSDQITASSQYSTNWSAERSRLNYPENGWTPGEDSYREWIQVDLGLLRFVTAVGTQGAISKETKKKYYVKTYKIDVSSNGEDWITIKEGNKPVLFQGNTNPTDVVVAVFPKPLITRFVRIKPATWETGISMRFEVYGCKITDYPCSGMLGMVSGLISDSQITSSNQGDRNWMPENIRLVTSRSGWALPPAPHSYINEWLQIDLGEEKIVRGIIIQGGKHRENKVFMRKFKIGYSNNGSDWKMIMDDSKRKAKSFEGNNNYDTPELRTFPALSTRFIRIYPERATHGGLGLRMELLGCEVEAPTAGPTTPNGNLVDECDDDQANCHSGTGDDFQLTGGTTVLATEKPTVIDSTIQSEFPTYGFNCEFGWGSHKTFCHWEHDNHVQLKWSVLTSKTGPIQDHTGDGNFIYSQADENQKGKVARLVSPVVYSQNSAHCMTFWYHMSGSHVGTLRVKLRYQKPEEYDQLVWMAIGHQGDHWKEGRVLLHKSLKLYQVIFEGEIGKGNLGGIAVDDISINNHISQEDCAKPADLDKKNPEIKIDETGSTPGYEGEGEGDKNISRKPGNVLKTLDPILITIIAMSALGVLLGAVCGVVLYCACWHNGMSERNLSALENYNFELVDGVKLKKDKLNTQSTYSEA
DDE Tn6 FP inh: inhibitors of Tn6 peptide binding to human fibrin DD(E); P02675; 370,000 compounds, 0.21% hits; Fibrin DD(E) TRITC-Tn6 fluorescence polarization displacement; inhibition, % at 8.3 µM;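 active = inhibition above a per-campaign cutoff: mean of compounds within control limits plus 3 SD, cut at about 15% in these data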;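 note: 0% = median of all compound wells on the plate and 100% = blocking peptide control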
KLK7 zymogen act: activates the human kallikrein-7 zymogen; P49862; purified proKLK7, EDANS-DABCYL substrate fluorescence; 100% is mature enzyme control, 0% vehicle; activation, % at 7 µM; 370,000 compounds, 0.9% hits; AID 652039;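 active = activation above the mean of all tested compounds plus 3 SD, computed per campaign excluding outliers beyond control limits, cut at about 13% in these data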
CRFBP-R2 agonist: agonists of human CRF-binding protein/CRF-R2 receptor complex. 350,000 compounds, 0.46% hits. HEK293 CRF-R2/CRF-BP, calcium dye fluorescence (FLIPR); percent of saturating CRF peptide response. activation, % at 13.2 µM;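 active = activation of at least 50%, plus an integration ratio under a set limit after plate pattern correction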;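 note: plate controls were neutral control wells without compound for no effect and CRF at EC100 for full effect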
KLK7 act conf: confirmation of human kallikrein-7 zymogen activators; shares compounds with KLK7 zymogen act; purified proKLK7, EDANS-DABCYL substrate fluorescence; scaled: vehicle 0, mature enzyme 100; activation, % at 7 µM; 3,200 compounds, 68% hits; AID 686949;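 active = activation, as change over the incubation, above the mean of all tested compounds plus 3 SD, cut at about 13% in these data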
EDANS interfere: fluorescence interference counter-screen for KLK7 activators; AID 686952; EDANS-DABCYL substrate fluorescence interference, no enzyme, 4 h; solvent 0%, active enzyme control 100%; activation, % at 7 µM; shares compounds with KLK7 zymogen act; 3,200 compounds, 80% hits;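 active = activation above the all-compound mean plus 3 SD, ignoring values outside control-based bounds, cut at about 4.8% in these data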;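 note: value is the 4 h activation minus the activation read at time zero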
EDANS interf: optically interferes with EDANS-DABCYL fluorescence, kallikrein-7 activator counter-screen; shares compounds with KLK7 zymogen act; EDANS-DABCYL peptide fluorescence interference, no enzyme; EC50, µM; 250 compounds, 20% hits;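 active = compounds that raise the fluorescence signal in this interference counterscreen, with EC50 at or below 10 µM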;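 note: intact quenched peptide substrate alone read at 355 nm excitation and 520 nm emission; signal is fluorescence gain from T0 to T4 after four hours at room temperature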
* = called active by the depositor; i = inactive; x = no result given. Most compounds without a hit are left out; they make up all but 2.9% or so of the library.

SMILES	Tn7 DDE FP	CRFBP-R2 block	NRP1-CendR mod	DDE Tn6 FP inh	KLK7 zymogen act	CRFBP-R2 agonist	KLK7 act conf	EDANS interfere	others
CCOC(=O)c1cnn2c(C(F)(F)F)cc(-c3cn(C)nc3C)nc12	-1	-6	-1	3	20*	-1	41*	25*	EDANS interf=>70
OC1c2cc(Cl)cc(Cl)c2N=C2CCCN21 (stereo not drawn)	5	x	-4	-9	15*	x	18*	11*	EDANS interf=i
Cc1cc(C)c2c(N)c(C(=O)NN3CC(=O)N(c4cccc(Cl)c4)CC3=O)sc2n1	0	10	3	-6	13*	-2	5	-3
COc1ccccc1NS(=O)(=O)c1cccc(C(=O)N/N=C/c2ccc(NC(C)=O)cc2)c1	-10	5	4	-4	235*	1	-8	-4
CC(=O)Nc1nc2n(n1)C(c1ccccc1)C=C(c1ccccc1)N2 (stereo not drawn)	x	-11	10	x	x	48	x	x
O=S(=O)(Nc1ccc(-c2nc3cccnc3s2)cc1)c1ccc(Cl)s1	0	5	-12	1	0	-2	x	x
CCN1C(=O)c2cccc3c(S(=O)(=O)NCc4ccccn4)ccc1c23	1	-2	6	8	53*	-1	62*	56*
N#Cc1ccc(/C=C2\CC3(OC(=O)c4ccc(Cl)cc4)CCCN2C3)cc1 (stereo not drawn)	9	x	x	-3	0	x	x	x
COc1ccccc1N/N=C/c1c(CO)cnc(C)c1O	5	-11	1	0	21*	1	34*	39*
O=C(NCc1cccc(Cl)c1)O[C@H]1CC[C@@]23CCCN2C(=O)CCC[C@H]3C1	0	x	x	-7	x	x	x	x
COC(=O)[C@]12C[C@H](CC(=O)NCc3ccc(OC)c(OC)c3)C(=O)N(Cc3ccc4c(c3)OCO4)C1=C[C@H](C(C)C)O[C@@H]2C1CC1	-7	x	x	3	0	x	x	x
COc1ccc(CCn2c(=N)c(C(=O)NCc3ccco3)cc3c(=O)n4ccccc4nc32)cc1OC	-4	12	-15	0	-2	5	x	x
Cc1ccc2cc3c(NC(=O)C(C)C)nn(C)c3nc2c1	2	-2	10	8	15*	0	-9	-1
NC(=Nc1cccc(F)c1)NC(=O)OCc1ccccc1	-1	x	x	4	0	x	x	x
COc1ccc2nc(C(F)(F)C(F)(F)F)c(C#N)c(N)c2c1	-3	-1	-5	-5	50*	1	-9	-13
CCOc1ccc(N(CC(=O)Nc2c(C)n(C)n(-c3ccccc3)c2=O)S(=O)(=O)c2cccc3cccnc23)cc1	-1	x	x	-1	0	x	x	x
O=C(CSc1nnc(-c2cccnc2)n1Cc1ccco1)Nc1ccc(F)cc1Cl	2	x	x	2	0	x	x	x
COC(=O)c1c(-c2ccc(OC)cc2)c2c(c3c4cc(OC)ccc4n(S(=O)(=O)c4ccc(C)cc4)c13)C(=O)N(C)C2	12	x	x	-1	0	x	x	x
CC(=O)c1cc(-c2cc3ccccc3o2)c(=O)n2c1CCC2	1	x	x	1	0	x	x	x
O=C(OC12CCCN(C1)/C(=C/c1ccccc1)C2)c1ccccc1 (stereo not drawn)	-10	x	x	-8	0	x	x	x
CC(C)CNc1cccc2c1S(=O)(=O)N(Cc1cn(Cc3cccc(F)c3)nn1)Cc1ccccc1O2	3	x	x	-11	-5	x	x	x
COc1ccc(-n2nc(C(=O)NCC(=O)NC3CCCCC3)c3ccccc3c2=O)c(OC)c1	4	32	-1	2	0	-1	x	x
Cc1ccc(NC(=O)Cc2cccc(OC(F)F)c2)c(S(=O)(=O)N2CCOCC2)c1	8	x	x	-1	0	x	x	x
N=c1c(C(=O)NCC2CCCO2)cc2c(=O)n3ccccc3nc2n1C1CCCC1 (stereo not drawn)	-4	12	-4	8	106*	2	42*	30*	EDANS interf=>69
Cc1cc(=O)[nH]c(Nc2cccc(Cl)c2C)n1	-5	-5	8	6	0	0	x	x
SMILES	Tn7 DDE FP	CRFBP-R2 block	NRP1-CendR mod	DDE Tn6 FP inh	KLK7 zymogen act	CRFBP-R2 agonist	KLK7 act conf	EDANS interfere	others
COc1ccc2nc(-c3ccco3)c(-c3ccco3)nc2c1	2	-24	-17	3	-9	3	x	x
COc1cc(OC)cc(-n2nnnc2SCC(=O)N2CCCC2)c1	6	3	1	0	0	-1	x	x
COc1ccc(-c2ccc3c(n2)CCCN3Cc2ccccc2C(F)(F)F)cc1	5	x	x	6	18*	x	15*	13*	EDANS interf=i
COc1ccc(-c2coc3cc(OC(C)=O)c(OC)cc3c2=O)cc1	0	1	25*	1	43*	1	153*	111*
CCOc1cc(CN2CCN(CCOCCO)CC2)ccc1OC	1	7	-2	4	0	-1	x	x
O=C(CSc1nnc(-c2ccccn2)n1-c1ccc(Cl)cc1)Nc1ccc(S(=O)(=O)Nc2nccs2)cc1	-1	x	x	-7	0	x	x	x
CC1CCCN(C(=O)c2cc3c(=O)n4ccccc4nc3s2)C1 (stereo not drawn)	-6	-4	-2	1	26*	-1	30*	34*
Cc1c(Cc2ccccc2)c(=O)oc2cc(O)cc(O)c12	1	22	-3	-5	55*	-1	64*	76*
CCCc1cc(=O)oc2c(CN3CCN(C)CC3)c(O)ccc12	5	11	7	4	46*	-1	66*	75*
CCOc1ccc(-c2cc(C(=O)NCCCN3CCCC3)c3ccccc3n2)cc1	7	-11	-1	-8	24*	-1	-1	-5
COc1ccccc1N1CCN(C2CCCN(C(=O)CCC(=O)N(C)C)C2)CC1 (stereo not drawn)	-5	1	3	-2	0	-1	x	x
Cc1cccc(C(=O)Nc2cccc(OC(=O)c3cccc(C)c3)c2)c1	0	22	7	-1	3	2	x	x
O=C(Oc1ccc2ccc(=O)oc2c1)c1ccccc1	-1	5	13	4	242*	-2	589*	593*
